Data on ten compounds can be found in ChEMBL document CHEMBL1149466, “Synthesis and pharmacochemical study of novel polyfunctional molecules combining anti-inflammatory, antioxidant, and hypocholesterolemic properties” (Bioorg Med Chem Lett, 2006).

The structures appear in SMILES notation. Calls of active or inactive are those of the source. No cut-off for these calls is given here.

For data set [1], the system named is Radical scavenging activity. The experiment in a line: DPPH radical scavenging activity at 0.1 mM. Format: functional. A digest of the protocol:
(§1)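 Radical scavenging measured as % interaction with stable free radical DPPH (0.2 mM) after 30 min incubation, compounds at 0.2, 0.1 and 0.05 mM.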

Data set [2] concerns Rattus norvegicus. Put plainly: Decrease in total cholesterol level in rat at 200 umol/kg, ip. Details: scale not given: the % may be the effect or the level left. The note with it: route intraperitoneal.
Data set [3] concerns Rattus norvegicus. Put plainly: Anti-inflammatory activity against paw edema induced by carrageenan in fischer rat at 300 umol/kg, ip. The class given is functional. A digest of the protocol: (§2)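 Carrageenan paw edema in rats; compounds given ip at 300 µmol/kg. Read-out % paw weight increase versus controls, converted to % edema inhibition; mean of 4-9 rats from two independent experiments, Student's t test.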

Data set [4] has as its system Rattus norvegicus. The experiment in a line: Gastrointestinal toxicity in rat at 84 umol/kg, sc. The class given is organism-based. The settings on record: in vivo. A digest of the protocol: (§3)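 Female rats dosed sc once daily for four days. Mortality, perforating GI ulcer incidence, melena defecation and body weight loss recorded 24 h after last dose.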
For data set [5], the system named is Rattus norvegicus. The experiment in a line: Increase in paw weight in Fischer rats at 300 umol/kg, ip. The class given is functional. A digest of the protocol:
as §2

Data set [6] relates to Radical scavenging activity. The experiment in a line: DPPH radical scavenging activity at 0.05 mM. Format: functional. The method in brief: as §1
For data set [7], the system named is Rattus norvegicus. Put plainly: Inhibition of arthritis in rat at 300-600 umol/kg, id. Format: functional. A digest of the protocol: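 Arthritis induced in rats by id injection of complete Freund's adjuvant; compounds dosed 300-600 µmol/kg for 14 days, arthritic score assessed day 15 post adjuvant, % inhibition versus controls; mean of 4-6 rats, Student's t test.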

The target in data set [8] is T1, Seed linoleate 13S-lipoxygenase-1 (Glycine max, UniProt P08170).
T1 sequence (P08170 whole entry): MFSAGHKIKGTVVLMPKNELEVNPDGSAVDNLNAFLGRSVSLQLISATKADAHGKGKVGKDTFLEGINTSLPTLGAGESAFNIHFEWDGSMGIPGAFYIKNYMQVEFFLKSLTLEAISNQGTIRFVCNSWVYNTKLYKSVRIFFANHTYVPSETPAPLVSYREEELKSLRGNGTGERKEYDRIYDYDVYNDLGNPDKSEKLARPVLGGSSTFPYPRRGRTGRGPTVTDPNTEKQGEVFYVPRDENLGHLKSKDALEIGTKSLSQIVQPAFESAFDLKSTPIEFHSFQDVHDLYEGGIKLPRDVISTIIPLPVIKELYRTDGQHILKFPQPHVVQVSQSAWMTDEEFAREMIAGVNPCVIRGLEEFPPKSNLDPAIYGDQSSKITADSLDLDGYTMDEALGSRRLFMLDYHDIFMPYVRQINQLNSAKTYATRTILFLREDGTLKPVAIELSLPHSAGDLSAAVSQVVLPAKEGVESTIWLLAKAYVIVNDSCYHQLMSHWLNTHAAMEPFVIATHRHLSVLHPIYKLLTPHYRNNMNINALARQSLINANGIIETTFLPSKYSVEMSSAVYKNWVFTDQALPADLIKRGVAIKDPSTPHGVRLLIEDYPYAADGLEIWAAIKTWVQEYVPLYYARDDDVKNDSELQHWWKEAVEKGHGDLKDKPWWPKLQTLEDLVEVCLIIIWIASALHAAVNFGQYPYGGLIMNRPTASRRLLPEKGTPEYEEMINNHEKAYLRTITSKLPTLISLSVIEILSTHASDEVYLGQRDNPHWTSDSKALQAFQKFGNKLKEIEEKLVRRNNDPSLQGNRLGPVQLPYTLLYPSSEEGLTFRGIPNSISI
Put plainly: Inhibition of soybean lipoxygenase. The class given is functional. A digest of the protocol:
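Soybean lipoxygenase, 220 U/ml, with sodium linoleate (100 μM) substrate, pH 9, 28 °C, 5 min; IC50 determined.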

In data set [9] the test system is Radical scavenging activity. The experiment in a line: DPPH radical scavenging activity at 0.2 mM. Format: functional. The method in brief: as §1
In data set [10] the test system is Rattus norvegicus. The experiment in a line: Decrease in triglyceride level in rat at 200 umol/kg, ip. Details: scale not given: the % may be the effect or the level left. The settings on record: route intraperitoneal.
Data set [11] concerns Rattus norvegicus. The experiment in a line: Decrease in LDL cholesterol level in rat at 200 umol/kg, ip. Details: scale not given: the % may be the effect or the level left. The note with it: route intraperitoneal.
Data set [12] relates to Radical scavenging activity. Put plainly: Inhibition of lipid peroxidation of rat hepatic microsomal membrane lipids. Format: functional, Liver.
Data set [13] has as its system Rattus norvegicus. Put plainly: Gastrointestinal toxicity in rat at 1350 umol/kg, sc. Format: organism-based. The settings on record: in vivo. A digest of the protocol:
as §3

The test system of data set [14] is Radical scavenging activity. Put plainly: Inhibition of lipid peroxidation of rat hepatic microsomal membrane lipids at 1 mM. The settings on record: Liver.
For data set [15], the system named is Rattus norvegicus. Put plainly: Decrease in LDL cholesterol level in rat at 56 umol/kg, ip. Details: scale not given: the % may be the effect or the level left. The note with it: route intraperitoneal.
Data set [16] deals with Rattus norvegicus. The experiment in a line: Decrease in triglyceride level in rat at 56 umol/kg, ip. The note with it: route intraperitoneal. Details: scale not given: the % may be the effect or the level left.
Data set [17] relates to Rattus norvegicus. The experiment in a line: Decrease in total cholesterol level in rat at 56 umol/kg, ip. Details: scale not given: the % may be the effect or the level left. The note with it: route intraperitoneal.

Take `CCOC(=O)C(CS)NC(=O)C1CCCN1C(=O)Cc1c(C)n(C(=O)c2ccc(Cl)cc2)c2ccc(OC)cc12` (stereo unspecified): the Activity in data set [1] was 44.2%; in the data set with Rattus norvegicus [2], 78%; with Rattus norvegicus [4] it was “Non-toxic”; in the data set with Rattus norvegicus [5], 50.1%; in [6], 31.1%; in data set [9], 69.7%. The figures for the Activity in the data set with Rattus norvegicus [10] and in the data set with Rattus norvegicus [11] were 55.7% and 48.4%, respectively. This compound displayed an inhibition in vivo at 300 µmol/kg with Rattus norvegicus [3] of 14.3%. In the data set with Rattus norvegicus [7], this compound showed an Inhibition of 77.4%. Moreover, the results for the IC50 in data set [8] and in data set [12] were 200 µM and 390 µM, respectively.

As to `COc1ccc2cc(C(C)C(=O)N3CCCC3C(=O)NCCS)ccc2c1` (stereo unspecified), the Activity in data set [1] was 56.3%; with Rattus norvegicus [5] it was 42.9%; in [6], 28.8%; in data set [9] it was 78.9%; in the data set on Rattus norvegicus [13], “Non-toxic”. In addition, the inhibition in vivo at 300 µmol/kg in the data set with Rattus norvegicus [3] was 26.7%. The same compound had an Inhibition with Rattus norvegicus [7] of 51.6%. Further, inhibition in data set [8] was half-maximal at 35 µM (IC50).

`NCCS` displayed an inhibition in data set [14] of 37%.

`COc1ccc2c(c1)c(CC(=O)O)c(C)n2C(=O)c1ccc(Cl)cc1` [INDOMETHACIN] gave an inhibition in vivo at 300 µmol/kg with Rattus norvegicus [3] of 53.9%. The Activity entry with Rattus norvegicus [4] is recorded as “Toxic”; in the data set with Rattus norvegicus [5] it was 27%.

As for `CCOC(=O)[C@@H](N)CS`, the inhibition in [14] was found to be 49%.

As for `COc1ccc2cc(C(C)C(=O)N3CC(O)CC3C(=O)NCCS)ccc2c1` (stereo unspecified), the Activity in [1] worked out at 36.5%; with Rattus norvegicus [5], 44.4%; in data set [6], 21.3%; in data set [9], 56.2%. The compound also had an inhibition in vivo at 300 µmol/kg with Rattus norvegicus [3] of 24.1%.

In the case of `CCOC(=O)C(CS)NC(=O)C1CCCCN1C(=O)C(C)c1ccc2cc(OC)ccc2c1` (stereo unspecified), the Activity in the data set with Rattus norvegicus [15] is 52%; in data set [1] it was 46%; with Rattus norvegicus [5], 34.9%; in data set [6] it was 23.5%; in data set [9] it was 76.7%; in the data set on Rattus norvegicus [16], 21.3%. In the data set on Rattus norvegicus [17], this compound displayed an Activity of 40%. This compound also yielded an inhibition in vivo at 300 µmol/kg with Rattus norvegicus [3] of 50.7%. This compound also returned an IC50 in data set [12] of 122 µM.

As for `CCOC(=O)C(CS)NC(=O)C1CCCN1C(=O)C(C)c1ccc2cc(OC)ccc2c1` (stereo unspecified), the Activity was 55% with Rattus norvegicus [15]; 61.9% in [1]; 44.6% in the data set with Rattus norvegicus [5]; 32.1% in data set [6]; 86.3% in data set [9]; 68.7% with Rattus norvegicus [16]. The Activity with Rattus norvegicus [17] is on record as 58%; in the data set on Rattus norvegicus [13], “Non-toxic”. The same compound gave an inhibition in vivo at 300 µmol/kg in the data set on Rattus norvegicus [3] of 23.7%. Moreover, in the data set on Rattus norvegicus [7], the Inhibition is on record as 100%. The IC50 was found to be 48 µM in [8] and 320 µM in data set [12].

In the data set on Rattus norvegicus [3], `COc1ccc2cc([C@H](C)C(=O)O)ccc2c1` [NAPROXEN] had an inhibition in vivo at 300 µmol/kg of 51%. For the same compound, the results for the Activity in the data set on Rattus norvegicus [5] and in the data set with Rattus norvegicus [13] were 28.7% and “Toxic”, respectively.

In the case of `COc1ccc2c(c1)c(CC(=O)N1CCCC1C(=O)NCCS)c(C)n2C(=O)c1ccc(Cl)cc1` (stereo unspecified), the outcome in [1], in [6] and in [9] was inactive. Further, the inhibition in vivo at 300 µmol/kg in the data set on Rattus norvegicus [3] stood at 17%. Also, the Activity entry is “Non-toxic” in the data set on Rattus norvegicus [4] and 48.5% with Rattus norvegicus [5]. In the data set on Rattus norvegicus [7], this compound displayed an Inhibition of 50.8%.
